{"source": "ChEMBL document CHEMBL2346664", "about": "“Synthesis, characterization and in vitro anticancer evaluation of novel 1,2,4-triazolin-3-one derivatives” (2013)", "format_in_all_cases": "functional", "key": {"NCI-H522 [1]": {"tested_on": "NCI-H522", "experiment": "Growth inhibition of human NCI-H522 cells assessed as cell growth at 10 uM after 48 hrs by sulforhodamine B assay", "conditions": "NCI-H522, 48 h, read-out: Activity"}, "OVCAR-8": {"tested_on": "OVCAR-8", "experiment": "Growth inhibition of human OVCAR8 cells assessed as growth inhibition at 10 uM after 48 hrs by sulforhodamine B assay", "conditions": "OVCAR-8, 48 h, read-out: GI"}, "UO-31 [2]": {"tested_on": "UO-31", "experiment": "Growth inhibition of human UO31 cells assessed as cell growth at 10 '-8 M after 48 hrs by sulforhodamine B assay", "conditions": "UO-31, 48 h, read-out: Activity"}, "NCI-H522 [3]": {"tested_on": "NCI-H522", "experiment": "Growth inhibition of human NCI-H522 cells assessed as cell growth at 10 '-7 M after 48 hrs by sulforhodamine B assay", "conditions": "NCI-H522, 48 h, read-out: Activity"}, "OVCAR-5": {"tested_on": "OVCAR-5", "experiment": "Growth inhibition of human OVCAR5 cells assessed as cell growth at 10 '-6 M after 48 hrs by sulforhodamine B assay", "conditions": "OVCAR-5, 48 h, read-out: Activity"}, "T47D": {"tested_on": "T47D", "experiment": "Growth inhibition of human T47D cells assessed as growth inhibition at 10 uM after 48 hrs by sulforhodamine B assay", "conditions": "read-out: GI"}, "TK-10 [4]": {"tested_on": "TK-10", "experiment": "Growth inhibition of human TK10 cells assessed as cell growth at 10 '-4 M after 48 hrs by sulforhodamine B assay", "conditions": "TK-10, 48 h, read-out: Activity"}, "SNB-19": {"tested_on": "SNB-19", "experiment": "Growth inhibition of human SNB19 cells assessed as cell growth at 10 '-6 M after 48 hrs by sulforhodamine B assay", "conditions": "SNB-19, 48 h, read-out: Activity"}, "U-251": {"tested_on": "U-251", "experiment": "Growth inhibition of human U251 cells after 48 hrs by sulforhodamine B assay", "conditions": "U-251, 48 h"}, "[5]": {"experiment": "Growth inhibition of human Hs 578T cells assessed as growth inhibition at 10 uM after 48 hrs by sulforhodamine B assay", "conditions": "read-out: GI"}, "COLO 205 [6]": {"tested_on": "COLO 205", "experiment": "Growth inhibition of human COLO205 cells assessed as cell growth at 10 '-4 M after 48 hrs by sulforhodamine B assay", "conditions": "COLO 205, 48 h, read-out: Activity", "in_short": "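In the same five-dose SRB screen (48 h, 37 °C, 5% CO2), percentage growth was computed at each concentration from time-zero (Tz), control (C) and treated (Ti) absorbances. The formula was [(Ti−Tz)/(C−Tz)]×100 when Ti ≥ Tz, or [(Ti−Tz)/Tz]×100 when Ti < Tz.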"}, "HOP-62": {"tested_on": "HOP-62", "experiment": "Growth inhibition of human HOP62 cells assessed as cell growth at 10 '-6 M after 48 hrs by sulforhodamine B assay", "conditions": "HOP-62, 48 h, read-out: Activity"}, "KM12": {"tested_on": "KM12", "experiment": "Growth inhibition of human KM12 cells assessed as cell growth at 10 '-5 M after 48 hrs by sulforhodamine B assay", "conditions": "KM12, 48 h, read-out: Activity"}, "TK-10 [7]": {"tested_on": "TK-10", "experiment": "Growth inhibition of human TK10 cells assessed as cell growth at 10 '-7 M after 48 hrs by sulforhodamine B assay", "conditions": "TK-10, 48 h, read-out: Activity"}, "SK-MEL-5": {"tested_on": "SK-MEL-5", "experiment": "Growth inhibition of human SK-MEL-5 cells assessed as cell growth at 10 '-4 M after 48 hrs by sulforhodamine B assay", "conditions": "SK-MEL-5, 48 h, read-out: Activity"}, "HOP-92": {"tested_on": "HOP-92", "experiment": "Growth inhibition of human HOP92 cells assessed as cell growth at 10 '-6 M after 48 hrs by sulforhodamine B assay", "conditions": "HOP-92, 48 h, read-out: Activity"}, "SNB-75": {"tested_on": "SNB-75", "experiment": "Growth inhibition of human SNB75 cells assessed as cell growth at 10 '-5 M after 48 hrs by sulforhodamine B assay", "conditions": "SNB-75, 48 h, read-out: Activity"}, "HL-60(TB)": {"tested_on": "HL-60(TB)", "experiment": "Growth inhibition of human HL-60(TB) cells after 48 hrs by sulforhodamine B assay", "conditions": "HL-60, 48 h", "in_short": "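NCI 60-cell-line five-dose screen over 0.01, 0.1, 1, 10 and 100 µM, with 48 h continuous exposure at 37 °C and 5% CO2 after 24 h pre-incubation (5,000–40,000 cells/well). Cells were TCA-fixed (10% final for adherent, 16% for suspension), stained with SRB and read at 515 nm. GI50 was solved from [(Ti−Tz)/(C−Tz)]×100 = 50 against time-zero plates.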"}, "UACC-62": {"tested_on": "UACC-62", "experiment": "Growth inhibition of human UACC62 cells after 48 hrs by sulforhodamine B assay", "conditions": "UACC-62, 48 h"}, "786-0": {"tested_on": "786-0", "experiment": "Growth inhibition of human 786-0 cells assessed as cell growth at 10 '-4 M after 48 hrs by sulforhodamine B assay", "conditions": "786-0, 48 h, read-out: Activity", "in_short": "(§1)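 Percent growth at each of the five concentrations of the 48 h continuous-exposure NCI SRB screen. Drug stocks were in DMSO at 400× the top final concentration and diluted in medium with gentamicin. Growth was calculated as [(Ti-Tz)/(C-Tz)]×100 when Ti ≥ Tz, or [(Ti-Tz)/Tz]×100 when Ti < Tz. Tz plates were fixed at drug addition; untreated wells served as control. Absorbance was read at 515 nm.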"}, "SK-MEL-28": {"tested_on": "SK-MEL-28", "experiment": "Growth inhibition of human SK-MEL-28 cells after 48 hrs by sulforhodamine B assay", "conditions": "SK-MEL-28, 48 h"}, "SF-539": {"tested_on": "SF-539", "experiment": "Growth inhibition of human SF539 cells after 48 hrs by sulforhodamine B assay", "conditions": "SF-539, 48 h"}, "[8]": {"experiment": "Growth inhibition of human NCI-ADR-RES cells assessed as growth inhibition at 10 uM after 48 hrs by sulforhodamine B assay", "conditions": "read-out: GI"}, "SK-MEL-2": {"tested_on": "SK-MEL-2", "experiment": "Growth inhibition of human SK-MEL-2 cells assessed as cell growth at 10 '-4 M after 48 hrs by sulforhodamine B assay", "conditions": "SK-MEL-2, 48 h, read-out: Activity"}, "COLO 205 [9]": {"tested_on": "COLO 205", "experiment": "Growth inhibition of human COLO205 cells assessed as cell growth at 10 '-7 M after 48 hrs by sulforhodamine B assay", "conditions": "COLO 205, 48 h, read-out: Activity"}, "A549 [10]": {"tested_on": "A549", "experiment": "Growth inhibition of human A549 cells assessed as cell growth at 10 '-6 M after 48 hrs by sulforhodamine B assay", "conditions": "A549, 48 h, read-out: Activity", "in_short": "as §1"}, "NCI-H23": {"tested_on": "NCI-H23", "experiment": "Growth inhibition of human NCI-H23 cells assessed as cell growth at 10 '-6 M after 48 hrs by sulforhodamine B assay", "conditions": "NCI-H23, 48 h, read-out: Activity"}, "A549 [11]": {"tested_on": "A549", "experiment": "Growth inhibition of human A549 cells assessed as cell growth at 10 '-5 M after 48 hrs by sulforhodamine B assay", "conditions": "A549, 48 h, read-out: Activity", "in_short": "as §1"}, "UO-31 [12]": {"tested_on": "UO-31", "experiment": "Growth inhibition of human UO31 cells assessed as cell growth at 10 '-4 M after 48 hrs by sulforhodamine B assay", "conditions": "UO-31, 48 h, read-out: Activity"}, "PC-3": {"tested_on": "PC-3", "experiment": "Growth inhibition of human PC3 cells assessed as cell growth at 10 '-7 M after 48 hrs by sulforhodamine B assay", "conditions": "PC-3, 48 h, read-out: Activity"}, "Malme-3M": {"tested_on": "Malme-3M", "experiment": "Growth inhibition of human MALME-3M cells assessed as growth inhibition at 10 uM after 48 hrs by sulforhodamine B assay", "conditions": "read-out: GI"}, "[13]": {"conditions": "read-out: LD50 (the source's name)"}}}
{"compound": "Cc1nn(-c2ccc(Cl)cc2)c(=O)n1CCN1CCOCC1", "values": [{"measurement": "growth at 10 µM", "setting": "NCI-H522 [1]", "result": 69, "unit": "%"}]}
{"compound": "Cc1cc(=O)oc2cc(OCCn3c(C)nn(-c4ccc(Cl)cc4)c3=O)ccc12", "values": [{"measurement": "inhibition of growth at 10 µM", "setting": "OVCAR-8", "result": 82.3, "unit": "%"}, {"measurement": "growth at 0.01 µM", "setting": "UO-31 [2]", "result": 86, "unit": "%"}, {"measurement": "growth at 0.1 µM", "setting": "NCI-H522 [3]", "result": 96, "unit": "%"}, {"measurement": "growth at 1 µM", "setting": "OVCAR-5", "result": 89, "unit": "%"}, {"measurement": "inhibition of growth at 10 µM", "setting": "T47D", "result": 52.6, "unit": "%"}, {"measurement": "growth at 100 µM", "setting": "TK-10 [4]", "result": -3, "unit": "%"}, {"measurement": "growth at 1 µM", "setting": "SNB-19", "result": 80, "unit": "%"}, {"measurement": "GI50", "setting": "U-251", "result": 4180, "unit": "nM"}, {"measurement": "TGI", "setting": "U-251", "result": 7230, "unit": "nM"}, {"measurement": "CC50", "setting": "U-251; [13]", "result": "> 1000", "unit": "nM"}, {"measurement": "inhibition of growth at 10 µM", "setting": "[5]", "result": 65.2, "unit": "%"}, {"measurement": "growth at 100 µM", "setting": "COLO 205 [6]", "result": -38, "unit": "%"}, {"measurement": "growth at 1 µM", "setting": "HOP-62", "result": 89, "unit": "%"}, {"measurement": "growth at 10 µM", "setting": "KM12", "result": 21, "unit": "%"}, {"measurement": "growth at 0.1 µM", "setting": "TK-10 [7]", "result": 101, "unit": "%"}, {"measurement": "growth at 100 µM", "setting": "SK-MEL-5", "result": 4, "unit": "%"}, {"measurement": "growth at 1 µM", "setting": "HOP-92", "result": 83, "unit": "%"}, {"measurement": "growth at 10 µM", "setting": "SNB-75", "result": 5, "unit": "%"}, {"measurement": "GI50", "setting": "HL-60(TB)", "result": 2800, "unit": "nM"}, {"measurement": "GI50", "setting": "UACC-62", "result": 1990, "unit": "nM"}, {"measurement": "TGI", "setting": "UACC-62", "result": "> 1000", "unit": "nM"}, {"measurement": "CC50", "setting": "UACC-62; [13]", "result": "> 1000", "unit": "nM"}, {"measurement": "growth at 100 µM", "setting": "786-0", "result": 15, "unit": "%"}, {"measurement": "GI50", "setting": "SK-MEL-28", "result": 3130, "unit": "nM"}, {"measurement": "TGI", "setting": "SK-MEL-28", "result": "> 1000", "unit": "nM"}, {"measurement": "CC50", "setting": "SK-MEL-28; [13]", "result": "> 1000", "unit": "nM"}, {"measurement": "GI50", "setting": "SF-539", "result": 4060, "unit": "nM"}, {"measurement": "TGI", "setting": "SF-539", "result": 4740, "unit": "nM"}, {"measurement": "CC50", "setting": "SF-539; [13]", "result": "> 1000", "unit": "nM"}, {"measurement": "inhibition of growth at 10 µM", "setting": "[8]", "result": 75.3, "unit": "%"}, {"measurement": "growth at 100 µM", "setting": "SK-MEL-2", "result": 14, "unit": "%"}, {"measurement": "growth at 0.1 µM", "setting": "COLO 205 [9]", "result": 102, "unit": "%"}, {"measurement": "growth at 1 µM", "setting": "A549 [10]", "result": 96, "unit": "%"}, {"measurement": "growth at 1 µM", "setting": "NCI-H23", "result": 64, "unit": "%"}, {"measurement": "growth at 10 µM", "setting": "A549 [11]", "result": 37, "unit": "%"}, {"measurement": "growth at 100 µM", "setting": "UO-31 [12]", "result": 39, "unit": "%"}, {"measurement": "growth at 0.1 µM", "setting": "PC-3", "result": 90, "unit": "%"}, {"measurement": "inhibition of growth at 10 µM", "setting": "Malme-3M", "result": 67.1, "unit": "%"}]}
